In ChEMBL document CHEMBL3124940, “Design, synthesis and biological evaluation of D-ring opened galantamine analogs as multifunctional anti-Alzheimer agents” (Eur J Med Chem, 2014):
The source made the active and inactive calls.

Tests used:
[1] = system: Rattus norvegicus; assay: Antialzheimer activity in Wistar rat scopolamine-induced cognition impairment model assessed as total exploration time at 1 umol/100 g body weight, ip treated for 5 mins prior to scopolamine-challenge by eight-arm radial maze test relative to control; format: functional
In short: (§1)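 Female 60-day-old Wistar rats (Han:Wist) trained in an eight-arm radial maze to error-free trials under 60 s on three consecutive days; each animal served as its own control. Test agent given i.p. in saline 5 min before scopolamine (0.05 mg/100 g b. wt., i.p. in saline). Errors plus baits not found after 10 min, and total searching time, recorded before and 20, 60, 120 min after scopolamine; n = 14, mean ± SEM.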

[2] = system: Rattus norvegicus; assay: Antialzheimer activity in Wistar rat scopolamine-induced cognition impairment model assessed as decrease in amount of errors plus baits not found during exploration at 1 umol/100 g body weight, ip treated for 5 mins prior to scopolamine-challenge measured after 20 to 120 mins by eight-arm radial maze test; format: functional, organism-based; in short: as §1
[3] = system: PC-12; assay: Neuroprotective activity in rat PC12 cells assessed as decrease in amyloid beta (1 to 42)-induced cytotoxicity at 0.08 to 10 uM after 24 hrs by MTT assay; format: functional, cell-based
In short: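 PC12 cells grown in F-12 with 10% FBS, 37 °C, 5% CO2. Seeded at 2000 cells/well for 24 h. Aβ42 pretreated with HFIP, then brought to 100 μM in medium and held at 4 °C for 24 h. Compound (final […]–10 μM, DMSO <0.5%) given with Aβ42 (final 5 μM) for 24 h. MTT 4 h, formazan read at 540 nm. Expressed as % of control; three independent trials, mean ± SEM.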

[4] = target: Amyloid-beta precursor protein (Homo sapiens) (UniProt P05067); assay: Inhibition of amyloid beta (1 to 42) aggregation (unknown origin) at 5 to 100 uM after 1 hr by thioflavin T fluorescence assay
In short: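 Aβ42 stock 200 μM in DMSO, centrifuged 12,000 rpm 10 min; supernatant used. ThT in 50 mM glycine-NaOH pH 8.5 then added. Fluorescence read at ex 430 / em 488 nm. Curcumin as positive control.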

Amyloid-beta precursor protein (Homo sapiens), sequence (P05067 whole entry): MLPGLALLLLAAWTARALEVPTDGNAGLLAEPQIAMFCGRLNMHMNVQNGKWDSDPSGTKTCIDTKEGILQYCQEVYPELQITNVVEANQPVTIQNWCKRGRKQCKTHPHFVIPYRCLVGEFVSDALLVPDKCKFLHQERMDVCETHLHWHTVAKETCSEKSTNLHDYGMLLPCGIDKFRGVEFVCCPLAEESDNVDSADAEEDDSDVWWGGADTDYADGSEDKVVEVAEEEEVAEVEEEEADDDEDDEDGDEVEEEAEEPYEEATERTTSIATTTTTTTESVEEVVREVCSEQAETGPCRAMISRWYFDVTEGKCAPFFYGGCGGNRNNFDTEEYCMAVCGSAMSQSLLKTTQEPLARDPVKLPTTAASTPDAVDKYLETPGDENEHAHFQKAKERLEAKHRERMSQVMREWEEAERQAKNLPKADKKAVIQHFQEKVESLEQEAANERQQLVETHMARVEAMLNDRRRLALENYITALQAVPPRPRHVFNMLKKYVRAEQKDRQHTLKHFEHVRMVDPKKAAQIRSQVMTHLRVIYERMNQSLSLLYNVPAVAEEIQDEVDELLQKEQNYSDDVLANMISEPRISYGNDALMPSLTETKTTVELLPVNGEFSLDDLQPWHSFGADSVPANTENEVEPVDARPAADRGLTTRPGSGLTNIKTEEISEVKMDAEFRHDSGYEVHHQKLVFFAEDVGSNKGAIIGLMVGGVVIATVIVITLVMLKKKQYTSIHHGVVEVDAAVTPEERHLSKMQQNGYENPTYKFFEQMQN

COc1ccc2c3c1O[C@H]1C[C@@H](O)C=C[C@@]31CCN(C)C2
inactive: Activity [1] | Activity [2] | Activity [3] | inhibition [4]
